Screens (PubChem BioAssay)
In the library only some 2.3% were active in any assay of this set; here they are far more common.
TRPC4 potent: allosteric potentiators of mouse TRPC4 channel; Q9QUQ5; HEK293 TRPC4beta/mu-opioid, DAMGO EC20, Fluo-4 Ca2+ flux; active compounds read high; B-score at 10 µM; actives 0.42% (n = 310,000); AID 2227;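 active means B-score of calcium response area above 5 SD of library B-scores, with initial fluorescence ratio within 5 SD of library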;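 further: B-score of integrated fluorescence ratio over time as area under calcium response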
TRPC6 inhibitor: inhibitors of mouse TRPC6 channel | HEK293-TRPC6, membrane potential dye, ACh-evoked depolarization; active compounds read low | B-score at 10 µM | actives 1.1% (n = 310,000) | AID 2553;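 active means B-score under library mean minus 3 SD, initial fluorescence not abnormally high, positive integrated signal ratio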;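 further: B-score derived from integrated fluorescence ratio over the kinetic read; more negative B-score means stronger inhibition of depolarization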
TRPC4 inh: inhibitors of mouse TRPC4 channel; HEK293 TRPC4beta/mu-opioid, DAMGO-evoked Fluo4 calcium flux; active compounds read low; B-score at 10 µM; actives 0.39% (n = 300,000);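 active means B-score over 3 SD under the library average, no early fluorescence shift, positive overall ratio signal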
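Assay system: HEK293 cells with stable TRPC4beta plus mu-opioid receptor expression. Dosing: single dose. Measured by: Fluo4 Ca2+ flux fluorescence. Also added: DAMGO in two steps, submaximal then maximal. Read-out: B score from integrated Fluo4 fluorescence ratio.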
TRPC4 agonist: activators of mouse TRPC4 channel. Q9QUQ5. actives 0.49% (n = 310,000). B-score at 10 µM. HEK293 TRPC4beta/mu-opioid, Fluo4 calcium fluorescence; active compounds read high;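 active means B-score above 5 SD of library B-scores, and initial fluorescence ratio not above library mean plus 5 SD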;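 further: positive B-score marks a calcium rise read as TRPC4 activation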
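Material: HEK293 stable line with TRPC4beta plus mu-opioid receptor; technique: Fluo4 calcium-sensitive dye fluorescence, kinetic, 1 Hz baseline; timing: Fluo4 dye loading 45 min at room temperature, 110 s recording; controls: assay buffer as low control, maximal DAMGO as high control; read-out: integrated baseline-normalised fluorescence ratio, converted to per-well B score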
TRPC6 activator: activates the mouse TRPC6 cation channel; HEK293-TRPC6 membrane potential dye fluorescence; active compounds read high; actives 0.13% (n = 310,000); AID 2550; Q61143; B-score at 10 µM;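 active means B-score of the integrated fluorescence ratio above library mean plus 3 SD, and starting fluorescence ratio within library mean plus 5 SD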;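 further: higher score means more depolarization so channel activation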
TRPC4 spec 2: mouse TRPC4 off-target activity of TRPC6 inhibitors, second screen | shares compounds with TRPC6 inhibitor | HEK293 TRPC4/MOR, membrane potential dye fluorescence; channel activated by saturating DAMGO dose | inhibition, % at 10 µM | actives 42% (n = 920) | AID 2776;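 active means compounds whose fluorescence signal differed from control wells by over 3 SD, either direction, in both duplicate plates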
TRPC4 spec: selectivity of TRPC6 inhibitors: effect on mouse TRPC4. actives 61% (n = 920). shares compounds with TRPC6 inhibitor. AID 2777. activity change, negative = inhibition, % at 10 µM. HEK293 TRPC4/mu-opioid, membrane potential fluorescence;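 active means rise or fall in signal beyond 3 SD of buffer-only wells in both replicate plates, either sign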;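 further: integrated kinetic ratio of fluorescence range over baseline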
HEK293 MPD ctr 2-1: second check of TRPC6 inhibitor effects in parental HEK293 cells. parental HEK293 membrane potential dye fluorescence; maximal acetylcholine challenge after compound addition. actives 31% (n = 920). signal change vs control, % at 10 µM. shares compounds with TRPC6 inhibitor;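 active means membrane potential signal moving either way by over 3 SD of the maximum-effect control, in both duplicate plates, meaning non-specific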
HEK293 MPD ctr-1: parental HEK293 nonspecific activity of TRPC6 inhibitors; shares compounds with TRPC6 inhibitor; parental HEK293 membrane potential dye fluorescence; membrane potential signal change, % at 10 µM; actives 60% (n = 920);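 active means membrane potential signal shifting up or down by more than 3 SD of buffer-only wells, on both duplicate plates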
HEK293 MPD ctr-2: counter-screen for TRPC6 modulators: effect in parental HEK293 cells; AID 488924; membrane potential signal change, % at 10 µM; shares compounds with TRPC6 inhibitor; membrane potential dye fluorescence; actives 51% (n = 2,400);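 active means membrane potential signal moves up or down beyond 5 SD from buffer-only wells, on both duplicate plates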
HEK293 MPD ctr 2-2: parental HEK293 nonspecific activity of TRPC6 modulators, second screen; shares compounds with TRPC6 inhibitor; membrane potential dye fluorescence; after compound, maximal acetylcholine stimulation; inhibition, % at 10 µM; actives 14% (n = 2,400);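 active means membrane potential signal drops by more than 5 SD from the mean control signal, in both duplicate plates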;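 further: plate controls were acetylcholine ECmax control wells for no effect and buffer only wells for full effect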
TRPC4 ctr mod: tests whether TRPC6 modulators also affect mouse TRPC4; HEK293 TRPC4/mu-opioid, membrane potential fluorescence; AID 488927; actives 69% (n = 2,400); shares compounds with TRPC6 inhibitor; percent change from control (negative = decrease, positive = increase), % at 10 µM;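 active means membrane potential signal moved up or down beyond 5 SD of buffer control wells, in both duplicate plates, actives on both sides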;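 further: plate controls were assay buffer wells for no effect and DAMGO maximal-effect wells for full effect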
TRPC4 ctr inh 2: second selectivity test of TRPC6 modulators against mouse TRPC4; shares compounds with TRPC6 inhibitor; HEK293 TRPC4/mu-opioid, membrane potential dye fluorescence; stimulated with maximal-effect DAMGO; inhibition, % at 10 µM; actives 55% (n = 2,400);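 active means drop in membrane potential signal beyond 5 SD of the control wells in both duplicate plates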;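 further: TRPC4 counter screen for TRPC6 hits run under conditions tuned for TRPC6 not TRPC4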
TRPC6 block conf: confirmation of mouse TRPC6 inhibitors; shares compounds with TRPC6 inhibitor; HEK293-TRPC6, membrane potential dye, ACh-evoked depolarization; inhibition, % at 10 µM; actives 43% (n = 3,300); AID 488960;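 active means fluorescence ratio falls more than 5 SD below the full-stimulation control mean, in both duplicate runs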;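 further: integrated fluorescence ratio of peak minus minimum over baseline after agonist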
TRPC6 act confirm: mouse TRPC6 activator confirmation. HEK293-TRPC6 membrane potential dye fluorescence, FDSS. AID 488961. activation, % at 10 µM. actives 11% (n = 2,800). shares compounds with TRPC6 inhibitor;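 active means ratio signal rise beyond 5 SD above unstimulated control wells' mean, seen in both duplicate runs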;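 further: plate controls were buffer EC0 wells for no effect and acetylcholine ECmax response for full effect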
The depositor's hits bear a star; i = inactive; / = no result shown.

SMILES	TRPC4 potent	TRPC6 inhibitor	TRPC4 inh	TRPC4 agonist	TRPC6 activator	HEK293 MPD ctr-2	HEK293 MPD ctr 2-2	TRPC4 ctr mod	TRPC4 ctr inh 2	TRPC6 block conf	TRPC6 act confirm	others
Cc1c(CCOC(=O)c2ccccc2)sc[n+]1CC(=O)c1ccc(Br)cc1	i	i	i	i	i	/	/	/	/	/	/
Cc1ccc(CSC2=NCCN2C(=O)c2ccc(S(=O)(=O)N(C)C)cc2)cc1	i	i	i	i	i	/	/	/	/	/	/
O=C(c1ccco1)N1CCN(c2ccnc3cc(Cl)ccc23)CC1	i	-5.1*	i	i	i	-160%*	i	-26%*	37%*	i	i
COc1ccc(CNC(=O)c2cc3c(=O)n4cccc(C)c4nc3n(CC3CCCO3)c2=N)cc1 (configuration not stated)	i	i	i	i	i	/	/	/	/	/	/
C=CCOc1ccc(Cl)cc1CNC1CCCC1	i	-7.3*	-6*	i	i	321%*	83%*	76%*	91%*	72%*	/
COc1ccccc1C(=O)NC(=O)COC(=O)CCOc1cc(C)ccc1C	i	i	i	i	i	/	/	/	/	/	/
CCC(C)[C@H]1CNCCN1CCc1cc(C(F)(F)F)cc(C(F)(F)F)c1 (some centres not stated)	i	-7.2*	i	i	i	/	/	/	/	i	i	TRPC4 spec 2=54%*;TRPC4 spec=i;HEK293 MPD ctr 2-1=i;HEK293 MPD ctr-1=i
CCOC(=O)C1CCCN(CCC(=O)Nc2cccc(F)c2)C1 (configuration not stated)	i	i	i	i	i	/	/	/	/	/	/
CCN(CC(=O)Nc1cccc(C(C)=O)c1)S(=O)(=O)c1ccc(C)cc1	i	i	i	i	i	/	/	/	/	/	/
Fc1ccc(CNCCC(Cc2ccccc2)c2ccco2)cc1 (configuration not stated)	i	i	i	i	i	/	/	/	/	/	/
COc1ccc(Nc2c3c(nc4ccccc24)CCC3)cc1	i	-5.2*	-7*	i	i	157%*	i	24%*	36%*	i	/
COc1ccc(C(CNC(=O)c2ccc(Cl)c(NC(=O)c3cccs3)c2)N2CCCC2)cc1 (configuration not stated)	i	-6*	i	i	i	106%*	i	i	64%*	42%*	/
O=C(NCc1ccco1)c1ccc2c(c1)S(=O)(=O)c1ccccc1C2=O	i	i	i	i	i	/	/	/	/	/	/
CN1CCc2c1nc1ccccc1c2NC(=O)CN1CCCC1	i	-6.5*	i	i	i	-278%*	i	-46%*	46%*	i	i
CC12CNCC(C)(CN(C(c3ccccc3)c3ccccc3)C1)C2	i	-5.6*	i	i	i	182%*	i	76%*	90%*	i	/
CCOc1ccc(NC(=O)c2c(NC(=O)CN3CCN(C)CC3)sc3c2CCC3)cc1	i	-8.4*	i	i	i	/	/	/	/	75%*	i	TRPC4 spec 2=46%*;TRPC4 spec=-26%*;HEK293 MPD ctr 2-1=i;HEK293 MPD ctr-1=-409%*
O=C(CN1CCCC1)N1c2ccccc2Sc2ccc(Cl)cc21	i	-5.5*	i	i	i	96%*	i	14%*	47%*	60%*	/
COc1ccc(C(=O)c2coc3ccc(O)c(CN4CCCCC4)c23)cc1	i	-8.8*	i	i	i	/	/	/	/	i	i	TRPC4 spec 2=40%*;TRPC4 spec=i;HEK293 MPD ctr 2-1=i;HEK293 MPD ctr-1=1.5%*
Cc1ccc(C(=O)N(Cc2cccnc2)Cc2cc3cc(C)ccc3n3nnnc23)cc1	i	i	i	i	i	/	/	/	/	/	/
CCN(CC)CCN1c2ccccc2Sc2ccccc21	i	-6.2*	-6*	i	i	92%*	i	49%*	64%*	55%*	/
COc1ccc(N(C(=O)COc2ccc(C)cc2)S(=O)(=O)c2ccc(C)cc2)cc1	i	i	i	i	i	/	/	/	/	/	/
O=[N+]([O-])c1ccc(C[n+]2cc(-c3ccc(Cl)c(Cl)c3)n3c2CCCCC3)cc1	i	i	i	i	i	/	/	/	/	/	/
COc1cccc(NC(=O)C(NC2CCCC2)c2ccccc2)c1 (configuration not stated)	i	-9.6*	i	i	i	/	/	/	/	i	/	TRPC4 spec 2=i;TRPC4 spec=12%*;HEK293 MPD ctr 2-1=245%*;HEK293 MPD ctr-1=9.7%*
CC(C)(C)NC(=O)CN(C(=O)Cn1nnc(-c2ccc(Cl)cc2)n1)C1CCN(Cc2ccccc2)CC1	i	i	i	i	i	/	/	/	/	/	/
O=C(COc1ccc2c3c(c(=O)oc2c1)CCCC3)N[C@@H](Cc1ccccc1)C(=O)O	i	i	i	i	i	/	/	/	/	/	/
Cc1ccc2nc(C)cc(NCCO)c2c1	i	-8.4*	i	i	i	-282%*	81%*	-48%*	54%*	58%*	i
COc1c(C)cc(S(=O)(=O)NCc2ccccn2)c(C)c1C	i	i	i	i	i	/	/	/	/	/	/
CC1CCN(c2nc(/C=C/c3ccccc3)nc3ccccc23)CC1	i	-6.1*	i	i	i	i	i	-19%*	i	i	i
